# Calls of active or inactive are those of the source. The calls are words filed in the database; no cut-off is given here.
# Tests used:
# Bcl-2-related protein A1 = target: T1, Bcl-2-related protein A1 (Homo sapiens, UniProt Q16548); experiment: Inhibition of GST-tagged recombinant Bfl1 interaction with biotinylated Bim peptide by ELISA based competitive binding assay
# T1 sequence (Q16548 whole entry): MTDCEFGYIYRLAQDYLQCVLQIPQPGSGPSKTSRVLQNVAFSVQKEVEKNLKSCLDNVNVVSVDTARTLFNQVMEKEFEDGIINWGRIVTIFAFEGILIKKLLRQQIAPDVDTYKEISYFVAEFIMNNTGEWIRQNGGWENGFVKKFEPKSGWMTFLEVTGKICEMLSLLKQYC
# How it was run: (§1)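 Plates coated with anti-GST antibody (1 µg/mL, overnight, 4 °C), blocked in PBS/1% BSA. GST-tagged Bcl-xL, Bcl-2, Bfl-1 or Mcl-1 (10 ng/mL) bound 2 h, RT. Compound added for 1 h, then biotinylated Bim peptide (1 nM) for 1 h. HRP-streptavidin detection, acid stop, OD 450 nm; EC50 derived.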
# MEF [1] = experiment: Induction of cell death in mouse MEF cells containing Bax/Bak double knock out at 10 uM by Annexin V and propidium iodide staining based FACS method; type: functional
# How it was run: (§2)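 Wild-type and DKO MEFs kept in DMEM with 10% FBS, 2 mM glutamine, 10 mM Hepes and gentamicin. Cultured in medium alone or with compound, staurosporine 1 µM as reference. Viability read by flow cytometry; mean ± SEM of 3 independent experiments.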
# [2] = target: Induced myeloid leukemia cell differentiation protein Mcl-1 (Homo sapiens, UniProt Q07820); experiment: Inhibition of GST-tagged recombinant Mcl1 interaction with biotinylated Bim peptide by ELISA based competitive binding assay; how it was run: as §1
# Bcl-2-like protein 1 [3] = target: T2, Bcl-2-like protein 1 (Homo sapiens, UniProt Q07817); experiment: Inhibition of GST-tagged recombinant Bcl-XL interaction with biotinylated Bim peptide by ELISA based competitive binding assay; how it was run: as §1
# BP3 [4] = experiment: Induction of apoptosis in human BP3 cells at 10 uM incubated for 24 hrs by Annexin V and propidium iodide staining based FACS method; type: functional, cell-based
# How it was run: (§3)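 Tumour lines grown in RPMI with 10% FBS, 2 mM glutamine, 10 mM Hepes and gentamicin; PBMC from healthy donors, purified on Ficoll gradient, same medium. Cells exposed 24 h, then Annexin V/propidium iodide labelling and flow cytometry. Specific viability = (% viable treated × 100)/% viable untreated.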
# RS4-11 [5] = experiment: Induction of apoptosis in human RS4:11 cells at 10 uM incubated for 24 hrs by Annexin V and propidium iodide staining based FACS method; type: functional, cell-based; how it was run: as §3
# IM-9 [6] = experiment: Induction of apoptosis in human IM9 cells at 10 uM incubated for 24 hrs by Annexin V and propidium iodide staining based FACS method; type: functional, cell-based; how it was run: as §3
# [7] = target: Apoptosis regulator Bcl-2 (Homo sapiens, UniProt P10415); experiment: Inhibition of GST-tagged recombinant Bcl2 interaction with biotinylated Bim peptide by ELISA based competitive binding assay; how it was run: as §1
# Bcl-2-like protein 1 [8] = target: T2, Bcl-2-like protein 1; experiment: Inhibition of Bcl-XL-mediated cell death reduction expressed in serum starved mouse 3T3 cells assessed as residual cell viability at 5 uM incubated for 96 hrs by propidium iodide staining based FACS method; details: NIH3T3
# How it was run: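 3T3 cells infected with pMig-hBcl-xL vector to overexpress human Bcl-xL, maintained in DMEM/10% FBS. Compound 5 µM given under serum starvation; % residual viability scored at 96 h by propidium iodide staining and FACS.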
# MEF [9] = experiment: Induction of cell death in mouse MEF cells containing Bax/Bak double knock out at 1.25 to 10 uM by Annexin V and propidium iodide staining based FACS method; type: functional; how it was run: as §2
# PBMC = experiment: Induction of apoptosis in human PBMCs at 5 or 10 uM incubated for 24 hrs by Annexin V and propidium iodide staining based FACS method; type: cell-based; how it was run: as §3
# RS4-11 [10] = experiment: Induction of apoptosis in human RS4:11 cells at 5 uM incubated for 24 hrs by Annexin V and propidium iodide staining based FACS method; type: functional, cell-based
# How it was run: (§4)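 Cells grown in RPMI with 10% FBS, 2 mM glutamine, 10 mM Hepes and gentamicin. Exposed to compound for 24 h, then labelled with Annexin V and propidium iodide and read by flow cytometry. Specific viability = (% viable treated × 100)/% viable untreated.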
# IM-9 [11] = experiment: Induction of apoptosis in human IM9 cells at 5 uM incubated for 24 hrs by Annexin V and propidium iodide staining based FACS method; type: functional, cell-based; how it was run: as §4
# MEF [12] = experiment: Induction of cell death in mouse MEF cells containing Bax/Bak double knock out at 1 uM by Annexin V and propidium iodide staining based FACS method; type: functional
# How it was run: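 Wild-type and Bax/Bak double-knockout MEFs were grown in DMEM with 10% FBS, 2 mM glutamine, 10 mM Hepes and gentamicin. They were treated for 24 h and stained with propidium iodide, with or without Annexin V, then analysed by flow cytometry. Data are mean ± SEM of 3 independent experiments.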
# BP3 [13] = experiment: Induction of apoptosis in human BP3 cells at 5 uM incubated for 24 hrs by Annexin V and propidium iodide staining based FACS method; type: functional, cell-based; how it was run: as §4
# Apoptosis regulator Bcl-2, sequence (P10415 whole entry): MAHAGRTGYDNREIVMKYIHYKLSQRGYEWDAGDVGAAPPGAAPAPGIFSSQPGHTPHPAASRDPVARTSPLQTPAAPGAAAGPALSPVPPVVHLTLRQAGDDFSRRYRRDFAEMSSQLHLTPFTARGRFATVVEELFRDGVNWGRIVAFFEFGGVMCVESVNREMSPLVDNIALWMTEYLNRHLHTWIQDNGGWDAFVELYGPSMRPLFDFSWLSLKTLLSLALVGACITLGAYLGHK
# Induced myeloid leukemia cell differentiation protein Mcl-1, sequence (Q07820 whole entry): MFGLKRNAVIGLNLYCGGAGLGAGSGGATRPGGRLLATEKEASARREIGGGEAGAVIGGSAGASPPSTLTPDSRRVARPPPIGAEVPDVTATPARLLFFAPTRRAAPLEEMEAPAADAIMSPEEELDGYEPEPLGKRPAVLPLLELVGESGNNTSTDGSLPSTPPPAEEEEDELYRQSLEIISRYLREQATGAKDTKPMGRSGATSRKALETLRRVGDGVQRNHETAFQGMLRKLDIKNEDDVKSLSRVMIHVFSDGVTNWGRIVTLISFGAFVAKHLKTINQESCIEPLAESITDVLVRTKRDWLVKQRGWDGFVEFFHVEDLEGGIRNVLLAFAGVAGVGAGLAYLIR
# T2 sequence (Q07817 whole entry): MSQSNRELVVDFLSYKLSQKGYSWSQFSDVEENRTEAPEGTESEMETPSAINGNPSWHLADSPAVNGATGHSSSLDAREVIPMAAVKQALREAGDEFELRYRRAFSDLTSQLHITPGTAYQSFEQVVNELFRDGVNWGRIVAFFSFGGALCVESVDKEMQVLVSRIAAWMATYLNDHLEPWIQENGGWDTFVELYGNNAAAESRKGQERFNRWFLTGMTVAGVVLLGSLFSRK
smiles,measurement,setting,value
COC1=CC(c2cc3ccccc3[nH]2)=N/C1=C\c1[nH]c(C)cc1C [OBATOCLAX],EC50,Bcl-2-related protein A1,0.6 µM
same,Activity,MEF [1],inactive
same,EC50,[2],0.5 µM
same,EC50,Bcl-2-like protein 1 [3],0.9 µM
same,Activity,BP3 [4],Active
same,Activity,RS4-11 [5],Active
same,Activity,IM-9 [6],Active
same,EC50,[7],0.3 µM
CCOc1nc2ccccc2cc1-c1cc(C(C)C)c2cc(-c3cc(C(C)C)c4ccc(N5CCOCC5)nc4c3)c(OCC)nc2c1,Activity,Bcl-2-like protein 1 [8],93.6%
CCCOc1nc2ccccc2cc1-c1cc(C(C)C)c2ccc(N3CCCC3)nc2c1,Activity,Bcl-2-like protein 1 [8],86.8%
CC(C)c1cc(-c2cc3ccccc3nc2N2CCCC2)cc2nc(N3CCCC3)ccc12,EC50,Bcl-2-related protein A1,21.5 µM
same,Activity,Bcl-2-like protein 1 [8],4.37%
same,EC50,[2],2.3 µM
same,EC50,Bcl-2-like protein 1 [3],> 100 µM
same,Activity,BP3 [4],inactive
same,Activity,RS4-11 [5],inactive
same,Activity,IM-9 [6],inactive
same,EC50,[7],1.4 µM
CCCOc1nc2ccccc2cc1-c1cc(C(C)C)c2ccc(N3CCOCC3)nc2c1,EC50,Bcl-2-related protein A1,17.8 µM
same,Activity,Bcl-2-like protein 1 [8],55.5%
same,EC50,[2],11.6 µM
same,EC50,Bcl-2-like protein 1 [3],> 100 µM
same,Activity,BP3 [4],inactive
same,Activity,RS4-11 [5],inactive
same,Activity,IM-9 [6],inactive
same,EC50,[7],6.6 µM
CCCOc1nc2cc(-c3cc4ccccc4nc3N3CCCC3)cc(C(C)C)c2cc1-c1cc(C(C)C)c2ccc(N3CCOCC3)nc2c1,Activity,Bcl-2-like protein 1 [8],96.5%
CN(C)CC[C@H](CSc1ccccc1)Nc1ccc(S(=O)(=O)NC(=O)c2ccc(N3CCN(Cc4ccccc4-c4ccc(Cl)cc4)CC3)cc2)cc1[N+](=O)[O-],Activity,MEF [1],inactive
same,Activity,BP3 [4],Active
same,Activity,RS4-11 [5],Active
same,Activity,IM-9 [6],Active
CCCOc1ccc2c(C(C)C)cc(-c3cc4c(C(C)C)cc(-c5cc6ccccc6nc5N5CCCC5)cc4nc3OCC)cc2n1,Activity,Bcl-2-like protein 1 [8],96.4%
CCCOc1nc2ccccc2cc1-c1cc(C(C)C)c2cc(-c3cc(C(C)C)c4ccc(N5CCOCC5)nc4c3)c(OCCC)nc2c1,Activity,Bcl-2-like protein 1 [8],92.9%
CCCOc1ccc2c(C(C)C)cc(-c3cc4c(C(C)C)cc(-c5cc6ccccc6nc5N5CCOCC5)cc4nc3OCCC)cc2n1,Activity,Bcl-2-like protein 1 [8],92.3%
CCCOc1nc2ccccc2cc1-c1cc(C(C)C)c2cc(-c3cc(C(C)C)c4ccc(N5CCCC5)nc4c3)c(OCCC)nc2c1,Activity,Bcl-2-like protein 1 [8],94.6%
CCOc1nc2ccccc2cc1-c1cc(C(C)C)c2cc(-c3cc(C(C)C)c4ccc(N5CCCC5)nc4c3)c(OCC)nc2c1,Activity,Bcl-2-like protein 1 [8],92.3%
CCOc1ccc2c(C(C)C)cc(-c3cc4ccccc4nc3N3CCCC3)cc2n1,Activity,MEF [9],inactive
same,EC50,Bcl-2-related protein A1,25.5 µM
same,Activity,Bcl-2-like protein 1 [8],0.42%
same,EC50,[2],2.1 µM
same,EC50,Bcl-2-like protein 1 [3],6.2 µM
same,Activity,BP3 [4],inactive
same,Activity,RS4-11 [5],Active
same,Activity,IM-9 [6],Active
same,EC50,[7],3.5 µM
same,Activity,PBMC,Non-toxic
CCOc1ccc2c(C(C)C)cc(-c3cc4c(C(C)C)cc(-c5cc6ccccc6nc5N5CCCC5)cc4nc3OCC)cc2n1,Activity,Bcl-2-like protein 1 [8],95.3%
CCCOc1nc2cc(-c3cc4ccccc4nc3N3CCOCC3)cc(C(C)C)c2cc1-c1cc(C(C)C)c2ccc(OCC)nc2c1,Activity,Bcl-2-like protein 1 [8],95.2%
CCCOc1nc2cc(-c3cc4ccccc4nc3N3CCCC3)cc(C(C)C)c2cc1-c1cc(C(C)C)c2ccc(N3CCCC3)nc2c1,Activity,Bcl-2-like protein 1 [8],90.5%
CCOc1ccc2c(C(C)C)cc(-c3cc4ccccc4nc3N3CCOCC3)cc2n1,EC50,Bcl-2-related protein A1,24 µM
same,Activity,Bcl-2-like protein 1 [8],37.9%
same,EC50,[2],3.5 µM
same,EC50,Bcl-2-like protein 1 [3],14.6 µM
same,Activity,BP3 [4],inactive
same,Activity,RS4-11 [5],inactive
same,Activity,IM-9 [6],inactive
same,EC50,[7],2.7 µM
CCCOc1nc2cc(-c3cc4ccccc4nc3N3CCOCC3)cc(C(C)C)c2cc1-c1cc(C(C)C)c2ccc(N3CCOCC3)nc2c1,Activity,Bcl-2-like protein 1 [8],81.6%
CC(C)=CCC[C@]1(C)C=Cc2c(O)c3c(c(CC=C(C)C)c2O1)O[C@]12C(=C[C@@H]4C[C@H]1C(C)(C)O[C@@]2(C/C=C(/C)C(=O)O)C4=O)C3=O,Activity,RS4-11 [10],inactive
same,Activity,IM-9 [11],inactive
same,Activity,MEF [12],Active
same,Activity,BP3 [13],inactive
CCOc1nc2cc(-c3cc4ccccc4nc3N3CCCC3)cc(C(C)C)c2cc1-c1cc(C(C)C)c2ccc(N3CCOCC3)nc2c1,Activity,Bcl-2-like protein 1 [8],91%
CN[C@@H]1C[C@H]2O[C@@](C)([C@@H]1OC)n1c3ccccc3c3c4c(c5c6ccccc6n2c5c31)C(=O)NC4,Activity,MEF [12],Active
CCCOc1nc2cc(-c3cc4ccccc4nc3N3CCCC3)cc(C(C)C)c2cc1-c1cc(C(C)C)c2ccc(OCC)nc2c1,Activity,Bcl-2-like protein 1 [8],94.5%
CCCOc1ccc2c(C(C)C)cc(-c3cc4c(C(C)C)cc(-c5cc6ccccc6nc5N5CCCC5)cc4nc3OCCC)cc2n1,Activity,Bcl-2-like protein 1 [8],92.8%
CCCOc1ccc2c(C(C)C)cc(-c3cc4ccccc4nc3N3CCCC3)cc2n1,Activity,Bcl-2-like protein 1 [8],84.4%
CCCOc1nc2cc(-c3cc4ccccc4nc3N3CCOCC3)cc(C(C)C)c2cc1-c1cc(C(C)C)c2ccc(N3CCCC3)nc2c1,Activity,Bcl-2-like protein 1 [8],93.4%
CCCOc1ccc2c(C(C)C)cc(-c3cc4ccccc4nc3N3CCOCC3)cc2n1,EC50,Bcl-2-related protein A1,8.2 µM
same,Activity,Bcl-2-like protein 1 [8],32.7%
same,EC50,[2],7.9 µM
same,EC50,Bcl-2-like protein 1 [3],> 100 µM
same,Activity,BP3 [4],inactive
same,EC50,[7],9.2 µM
CC(C)c1cc(-c2cc3ccccc3nc2N2CCOCC2)cc2nc(N3CCOCC3)ccc12,Activity,Bcl-2-like protein 1 [8],67.9%
CCOc1nc2cc(-c3cc4ccccc4nc3N3CCOCC3)cc(C(C)C)c2cc1-c1cc(C(C)C)c2ccc(N3CCCC3)nc2c1,Activity,Bcl-2-like protein 1 [8],92.2%
CCOc1nc2cc(-c3cc4ccccc4nc3N3CCOCC3)cc(C(C)C)c2cc1-c1cc(C(C)C)c2ccc(N3CCOCC3)nc2c1,Activity,Bcl-2-like protein 1 [8],96.5%
CCOc1nc2cccc(C(C)C)c2cc1-c1cc(C(C)C)c2ccc(N3CCOCC3)nc2c1,Activity,Bcl-2-like protein 1 [8],70.3%
CCOc1nc2cccc(C(C)C)c2cc1-c1cc(C(C)C)c2ccc(N3CCCC3)nc2c1,Activity,Bcl-2-like protein 1 [8],91.6%
CCOc1nc2cc(-c3cc4ccccc4nc3N3CCCC3)cc(C(C)C)c2cc1-c1cc(C(C)C)c2ccc(N3CCCC3)nc2c1,Activity,Bcl-2-like protein 1 [8],95.1%

# — ChEMBL document CHEMBL2169820, “Synthesis and biological activities of polyquinoline derivatives: new Bcl-2 family protein modulators” (Eur J Med Chem, 2012)
